The target of assay [1] is Neuropeptide Y receptor type 1 (Homo sapiens, UniProt P25929). As to the kind of experiment: Affinity against Neuropeptide Y receptor Y1 in SK-N-MC cell line. Format: cell-based.
The target in assay [2] is T1, Neuropeptide Y receptor type 2 (Homo sapiens, UniProt P49146).
T1 sequence (P49146 whole entry): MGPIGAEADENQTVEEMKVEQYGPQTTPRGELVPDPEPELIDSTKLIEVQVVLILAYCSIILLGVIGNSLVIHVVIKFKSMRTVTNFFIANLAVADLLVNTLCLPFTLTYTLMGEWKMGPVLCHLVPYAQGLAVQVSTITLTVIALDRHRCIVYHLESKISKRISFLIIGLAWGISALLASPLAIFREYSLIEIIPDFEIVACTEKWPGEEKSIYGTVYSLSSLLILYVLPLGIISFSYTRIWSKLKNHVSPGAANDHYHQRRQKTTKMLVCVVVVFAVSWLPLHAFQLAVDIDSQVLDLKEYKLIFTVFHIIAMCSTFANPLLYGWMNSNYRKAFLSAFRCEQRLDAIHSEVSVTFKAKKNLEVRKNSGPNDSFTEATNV
As to the kind of experiment: Affinity against Neuropeptide Y receptor Y2 in SK-N-BE2 cell line.

Assay [3] deals with Neuropeptide Y receptor type 2 (Rattus norvegicus, UniProt Q9ERC0). As to the kind of experiment: Tested for the affinity for intestinal PYY from rat jejunum by using short circuit current (SCC) method.
Sequence of Neuropeptide Y receptor type 2 (Rattus norvegicus, UniProt Q9ERC0) (Q9ERC0 whole entry, the tested form may be a part): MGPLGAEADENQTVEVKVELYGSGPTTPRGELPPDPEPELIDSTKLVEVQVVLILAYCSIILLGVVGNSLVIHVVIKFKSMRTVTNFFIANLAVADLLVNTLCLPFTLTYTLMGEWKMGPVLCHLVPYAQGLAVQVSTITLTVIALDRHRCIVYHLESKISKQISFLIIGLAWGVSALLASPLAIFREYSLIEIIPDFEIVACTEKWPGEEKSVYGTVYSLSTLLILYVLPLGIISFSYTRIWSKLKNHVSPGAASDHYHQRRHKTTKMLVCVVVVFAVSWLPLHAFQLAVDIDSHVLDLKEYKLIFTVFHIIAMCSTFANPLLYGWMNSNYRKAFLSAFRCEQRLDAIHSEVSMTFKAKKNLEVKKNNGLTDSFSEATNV
Assay [4] is filed under the species Canis familiaris. As to the kind of experiment: Peak proabsorptive effects of intralbuminal Infusion on absorption of Na+ in the colon of awake dogs bearing ileal and/or Colonic Thiry-Vella Fistulasa. Format: functional, organism-based. The note with it: Canis lupus familiaris.
For assay [5], the system named is Rattus norvegicus. In words: Tested for in vivo antisecretory potency for inhibiting VIP-induced (30 micro g/kg/h) secretion in isolated jejunum in anesthetized rats.(95% CL). Format: functional. The conditions noted are these: read-out: ID50 (the source's name). In short, it runs like this:
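Rats anesthetized, saphenous vein cannulated. Isolated jejunal loop instilled with 2000 μL fluid. At the end the loop is excised, measured and weighed before and after emptying. Net water flux (μL/cm/30 min) = (F-E)2000/L; negative means absorption. 6-8 animals per dose.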

The species entered for assay [6] is Canis familiaris. As to the kind of experiment: Peak proabsorptive effects of intralbuminal Infusion on absorption of Na+ in the ileum of awake dogs bearing ileal and/or Colonic Thiry-Vella Fistulasa. The assay is classed as functional, organism-based. The conditions noted are these: Canis lupus familiaris.
The species entered for assay [7] is Canis familiaris. In words: Peak proabsorptive effects of intralbuminal Infusion on absorption of water in the colon of awake dogs bearing ileal and/or Colonic Thiry-Vella Fistulasa. The assay is classed as functional, organism-based. The note with it: Canis lupus familiaris.
The species named for assay [8] is Canis familiaris. In words: Peak proabsorptive effects of intralbuminal Infusion on absorption of water in the ileum of awake dogs bearing ileal and/or Colonic Thiry-Vella Fistulasa. Format: functional, organism-based. The conditions noted are these: Canis lupus familiaris.
Assay [9] is filed under the species Canis familiaris. In words: Peak proabsorptive effects of intralbuminal Infusion on absorption of Cl- in the ileum of awake dogs bearing ileal and/or Colonic Thiry-Vella Fistulasa. The assay is classed as functional, organism-based. The note with it: Canis lupus familiaris.
The species named for assay [10] is Canis familiaris. As to the kind of experiment: Peak proabsorptive effects of intralbuminal Infusion on absorption of Cl- in the colon of awake dogs bearing ileal and/or Colonic Thiry-Vella Fistulasa. The assay is classed as functional, organism-based. The note with it: Canis lupus familiaris.

pIC50: −log10 of the molar value. Where a SMILES comes first, the peptide text is derived from it. [ ]: non-standard residue; d: D form. Bip = N[C@@H](Cc1ccc(-c2ccccc2)cc1)C(=O)O

The record followed here is ChEMBL document CHEMBL1133640, “Structure-activity studies including a Psi(CH(2)-NH) scan of peptide YY (PYY) active site, PYY(22-36), for interaction with rat intestinal PYY receptors: development of analogues with potent in vivo activity in the intestine” (J Med Chem, 2000).

Sequence of Neuropeptide Y receptor type 1 (P25929 whole entry): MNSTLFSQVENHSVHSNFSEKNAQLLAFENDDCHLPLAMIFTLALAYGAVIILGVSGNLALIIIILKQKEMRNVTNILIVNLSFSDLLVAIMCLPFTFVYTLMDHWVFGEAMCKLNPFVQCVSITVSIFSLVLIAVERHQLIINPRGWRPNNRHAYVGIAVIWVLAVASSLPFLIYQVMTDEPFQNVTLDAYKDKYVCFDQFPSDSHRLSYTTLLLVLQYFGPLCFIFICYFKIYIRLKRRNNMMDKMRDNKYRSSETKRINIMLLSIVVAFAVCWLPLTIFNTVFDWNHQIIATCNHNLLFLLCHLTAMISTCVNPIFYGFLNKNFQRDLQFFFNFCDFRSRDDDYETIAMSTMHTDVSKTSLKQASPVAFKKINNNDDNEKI

As usually defined, the pIC50 is the IC50 on a negative log10 scale, so that one unit is a factor of ten. Read a low pIC50 as a large IC50. Take Ac-ASLRHYWNLVTRQRY-NH2: the pIC50 in assay [1] was 6.40; in [2], 8.68; in [3], 9.22.
Regarding `CC(=O)N[C@@H](C)C(=O)N[C@@H](CO)C(=O)N[C@@H](CC(C)C)C(=O)N[C@@H](CCCN=C(N)N)C(=O)N[C@@H](Cc1c[nH]cn1)C(=O)N[C@@H](Cc1ccc(-c2ccccc2)cc1)C(=O)N[C@@H](CC(C)C)C(=O)N[C@@H](CC(N)=O)C(=O)N[C@@H](CC(C)C)C(=O)N[C@H](C(=O)N[C@H](C(=O)N[C@@H](CCCN=C(N)N)C(=O)N[C@@H](CCC(N)=O)C(=O)N[C@@H](CCCN=C(N)N)C(=O)N[C@@H](Cc1ccc(O)cc1)C(N)=O)[C@@H](C)O)C(C)C` (Ac-ASLRH[Bip]LNLVTRQRY-NH2), the pIC50 is 6.55 in assay [1], 7.85 in [2] and 8.62 in [3].
As to Ac-ASLRHYLWLVTRQRY-NH2, the pIC50 was 6.12 in [1], 6.80 in [2] and 7.00 in [3].
On to Ac-ASLRHWLNLVTRQRY-NH2, for which the Absorption (u equiv min-1) amounted to 78 in [4], 120 in [6], 101 in assay [9] and 77 in assay [10]. For the same molecule, in assay [5], the ED50 was 3.33e-05 µmol/kg. The figures for the Absorption in [7] and in assay [8] were 503 µL/min and 725 µL/min, respectively.
Take `CNC(=O)[C@H](Cc1ccc(O)cc1)NC(=O)[C@H](CCCNC(=N)N)NC(=O)[C@H](CCC(N)=O)NC(=O)[C@H](CCCNC(=N)N)NC(=O)[C@@H](NC(=O)[C@@H](NC(=O)[C@H](CC(C)C)NC(=O)[C@H](CC(N)=O)NC(=O)[C@H](CC(C)C)NC(=O)[C@H](Cc1c[nH]c2ccccc12)NC(=O)[C@H](Cc1cnc[nH]1)NC(=O)[C@H](CCCNC(=N)N)NC(=O)[C@H](CC(C)C)NC(=O)[C@H](CO)NC(=O)[C@H](C)NC(C)=O)C(C)C)[C@@H](C)O` (Ac-ASLRHWLNLVTRQRY-NHMe): the pIC50 in assay [1] is less than 6.00; in assay [2], less than 7.00; in assay [3] it was less than 7.00.
